Results pooled from the literature.
Protocols differ between the studies behind these lines.
Target: Mitogen-activated protein kinase kinase kinase 2 (MAP3K2, Homo sapiens, UniProt Q9Y2U5)
Sequence (Q9Y2U5 1-619, as in one of the studies): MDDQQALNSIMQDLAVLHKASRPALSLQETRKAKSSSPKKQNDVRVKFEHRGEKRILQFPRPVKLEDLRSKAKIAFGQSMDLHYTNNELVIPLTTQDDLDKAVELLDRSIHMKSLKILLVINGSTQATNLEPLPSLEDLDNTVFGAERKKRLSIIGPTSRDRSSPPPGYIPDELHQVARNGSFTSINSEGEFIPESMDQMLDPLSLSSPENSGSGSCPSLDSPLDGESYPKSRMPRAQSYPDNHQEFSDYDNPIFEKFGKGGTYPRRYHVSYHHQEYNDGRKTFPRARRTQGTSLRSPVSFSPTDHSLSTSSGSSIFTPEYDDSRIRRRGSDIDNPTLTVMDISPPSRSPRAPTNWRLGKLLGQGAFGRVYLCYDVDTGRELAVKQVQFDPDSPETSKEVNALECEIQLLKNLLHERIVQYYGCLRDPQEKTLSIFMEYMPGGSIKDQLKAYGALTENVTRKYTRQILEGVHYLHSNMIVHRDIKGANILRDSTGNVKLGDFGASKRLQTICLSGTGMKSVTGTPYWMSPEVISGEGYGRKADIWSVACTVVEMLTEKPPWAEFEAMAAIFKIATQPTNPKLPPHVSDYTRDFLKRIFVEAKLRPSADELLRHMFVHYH

SMILES	observed	mode	method	cells	tested at	measurement	result
Nc1ncnc2occ(-c3ccc(NC(=O)Nc4cc(C(F)(F)F)ccc4F)cc3)c12	cell-free assay	inhibitor			20 µM	remaining signal	1.4%
CC(C)(C)c1nc2c(s1)c1nc(N)ncc1c1ccc(NS(=O)(=O)c3c(F)cccc3F)c(F)c12	enzyme activity	inhibitor	radiometric		1 µM	remaining activity	83%
Cc1cc(C)c(-n2ccn3nc(-c4cccnc4)cc23)cc1NC(=O)c1cc(C#N)cc(S(F)(F)(F)(F)F)c1	cell-free assay		competition with immobilised ligand		0.1 µM	remaining binding	86.4%
Cc1cc(NC(=O)c2cccc3cc(-c4cccc5[nH]nc(N)c45)ccc23)ccc1F	enzyme activity	inhibitor			0.1 µM	activity vs control	100%
Cc1ccc(C(=O)NCc2ccsc2)cc1C#Cc1cn(C(C)C)c2ncnc(N)c12	enzyme activity	inhibitor			1 µM	activity vs control	61%
CCN1CCN(Cc2ccc(NC(=O)c3ccc(C)c(Oc4ccnc5[nH]ccc45)c3)cc2C(F)(F)F)CC1	target engagement in cells	inhibitor	chemoproteomics	Huh-7	1 µM	inhibition	-39%
O=C(Nc1cnn(-c2csc(C(=O)NC3COC3)c2)c1)Nc1ccccc1Cl	enzyme activity	inhibitor			5 µM	remaining activity	110%
CN([C@@H]1CCc2c(CC(=O)O)c3ccccc3n2C1)S(=O)(=O)c1ccc(F)cc1	cell-free assay		competition with immobilised ligand		1 µM	remaining binding	100%
O=C1NC(=O)c2cc(Nc3ccc(F)cc3)c(Nc3ccc(F)cc3)cc21	cell-free assay				0.5 µM	remaining signal	94.8%
O=c1nc(-c2ccccn2)sc2ccccc12	binding		competition with immobilised ligand		1 µM	remaining binding	92%
COc1cc2c(Nc3ccc(Br)cc3F)ncnc2cc1OCC1CCN(C)CC1	cell-free assay				0.5 µM	remaining signal	108%
Cc1sc(C(=O)NC2COC2)cc1-n1cc(NC(=O)Nc2c(F)cccc2Cl)cn1	enzyme activity	inhibitor			10 µM	remaining activity	88.1%
O=C1Nc2ccc(Cl)cc2C1=Cc1cc(Cl)c(O)c(Cl)c1	cell-free assay				0.5 µM	remaining signal	95.7%
Cc1nc(C2CCN(C(=O)c3ccc(OC(F)(F)F)cc3N)CC2)c2ncc(N3CCN(C)CC3)cc2n1	cell-free assay		competition with immobilised ligand		1 µM	remaining binding	100%
